In general, IC50 refers to the concentration needed to halve the response being measured. Usually Ki stands for the equilibrium dissociation constant of an inhibitor or competing ligand from its target. The term half-life denotes the time in which the quantity being followed falls by half. One may read the bioavailability as dose-corrected exposure relative to a reference, in per cent.

Series [1] deals with T1, Somatostatin receptor type 2 (Homo sapiens, UniProt P30874). In words: Agonist activity at human SST2 expressed in CHO cells assessed as inhibition of forskolin-stimulated cAMP release after 40 mins by luminescence assay. It counts as functional, cell-based.
Series [2] has as its target T1, Somatostatin receptor type 2. In words: Displacement of I125-somatostatin-14 from human SST2 expressed in CHO cells after 3 hrs by scintillation counting. It counts as cell-based.
Series [3] addresses T2, Gonadotropin-releasing hormone receptor (Homo sapiens, UniProt P30968).
T2 sequence (P30968 whole entry): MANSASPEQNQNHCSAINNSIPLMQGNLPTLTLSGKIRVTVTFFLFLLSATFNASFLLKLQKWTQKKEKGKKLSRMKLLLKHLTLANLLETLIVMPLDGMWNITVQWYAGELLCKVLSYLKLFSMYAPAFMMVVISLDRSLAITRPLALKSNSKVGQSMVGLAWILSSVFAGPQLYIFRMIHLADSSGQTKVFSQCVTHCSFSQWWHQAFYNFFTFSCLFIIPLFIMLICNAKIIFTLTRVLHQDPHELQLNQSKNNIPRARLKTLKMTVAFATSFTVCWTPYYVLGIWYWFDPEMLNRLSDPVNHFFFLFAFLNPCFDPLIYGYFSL
Put plainly: Antagonist activity at GnRH receptor by GnRH. It is filed as functional.

The nature of series [4]: Plasma clearance in rat at 2 mg/kg, iv and 10 mg/kg, po. It counts as ADME, organism-based.
Series [5] in a line: Half life in rat at 2 mg/kg, iv and 10 mg/kg, po. The note with it: in vivo. It is filed as ADME, organism-based.
The nature of series [6]: Volume of distribution at steady state in rat at 2 mg/kg, iv and 10 mg/kg, po. It is filed as ADME, organism-based. The settings on record: in vivo, read-out: Vdss.
A short description of series [7]: Oral bioavailability in rat at 2 mg/kg, iv and 10 mg/kg, po iv. It counts as ADME, organism-based. The settings on record: in vivo.
Series [8] is filed under the species Homo sapiens. In words: Selectivity for human SST2 over human SST1. The gist of the method: (§1)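 Human sst1, sst2, sst3, sst4 or sst5 stably expressed in CHO cells; membrane displacement of 0.1 nM 125I-somatostatin-14 by compound 0-10000 nM, 30 min tracer preincubation then 3 h at room temperature, filtration and scintillation counting; selectivity taken from the binding values across subtypes.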

Series [9] is filed under the species Homo sapiens. In words: Selectivity for human SST2 over human SST3. The procedure, abridged: as §1
For series [10], the species on record is Homo sapiens. In words: Selectivity for human SST2 over human SST5. The procedure, abridged: as §1
Series [11] is described as follows: Plasma clearance in dog at 2 mg/kg, iv and 10 mg/kg, po. It counts as ADME, organism-based, Canis lupus familiaris.
A short description of series [12]: Half life in dog at 2 mg/kg, iv and 10 mg/kg, po. It counts as ADME, organism-based, Canis lupus familiaris. The note with it: in vivo.
A short description of series [13]: Volume of distribution at steady state in dog at 2 mg/kg, iv and 10 mg/kg, po. It is filed as ADME, organism-based, Canis lupus familiaris. The note with it: in vivo, read-out: Vdss.
Series [14] can be described thus: Plasma clearance in rat at 2 mg/kg, iv and 5 mg/kg, po. It is filed as ADME, organism-based.
Series [15] can be described thus: Half life in rat at 2 mg/kg, iv and 5 mg/kg, po. It counts as ADME, organism-based. The settings on record: in vivo.
The nature of series [16]: Volume of distribution at steady state in rat at 2 mg/kg, iv and 5 mg/kg, po. The settings on record: in vivo, read-out: Vdss. It is filed as ADME, organism-based.
Series [17] can be described thus: Oral bioavailability in rat at 2 mg/kg, iv and 5 mg/kg, po. It counts as ADME, organism-based. The note with it: in vivo.
Series [18] can be described thus: Plasma clearance in dog at 0.125 mg/kg, iv. Set-up: dose 0.125 mg/kg, route intravenous. It counts as ADME, organism-based, Canis lupus familiaris. The gist of the method: (§2)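 Dog PK after 0.125 mg/kg iv; plasma clearance (mL/min/kg), half-life (h) and steady-state volume of distribution (L/kg).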
The nature of series [19]: Half life in dog at 0.125 mg/kg, iv. It is filed as ADME, organism-based, Canis lupus familiaris. Set-up: dose 0.125 mg/kg, route intravenous. The settings on record: in vivo. The gist of the method:
as §2

Series [20] in a line: Volume of distribution at steady state in dog at 0.125 mg/kg, iv. On the set-up: dose 0.125 mg/kg, route intravenous. The settings on record: in vivo, read-out: Vdss. It counts as ADME, organism-based, Canis lupus familiaris. The procedure, abridged: as §2
For series [21], the system named is Rattus norvegicus. In words: Antiangiogenic activity against laser-induced choroidal neovascularization rat model assessed as reduction in neovascular lesion area at 5 ug, intraocular administered once every 4 days. Set-up: scale not given: the % may be the effect or the level left. It is filed as functional. The procedure, abridged: (§3)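 Laser-induced choroidal neovascularization in male Brown Norway rats (175-225 g). After lasering and topical 0.5% proparacaine, 5 μL vehicle (5% ethanol in PBS) or compound injected intravitreally 3 mm posterior to iris on days 0, 4 and 8; neovascular lesion area measured.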

The test system of series [22] is Rattus norvegicus. Put plainly: Antiangiogenic activity against laser-induced choroidal neovascularization rat model assessed as reduction in neovascular lesion area at 15 ug, intraocular administered once every 4 days. It is filed as functional. Set-up: scale not given: the % may be the effect or the level left. The procedure, abridged: as §3
Series [23] has as its system Rattus norvegicus. Put plainly: Antiangiogenic activity against laser-induced choroidal neovascularization rat model assessed as reduction in neovascular lesion area, intraocular administered once every 4 days. It counts as functional, organism-based. The settings on record: Eye. The gist of the method: as §3
Series [24] relates to Rattus norvegicus. In words: Inhibition of secretagogue-induced growth hormone release in iv dosed Wistar rat plasma after 50 mins before secretagogue challenge measured after every 5 to 15 mins. It is filed as functional, organism-based. The procedure, abridged:
(§4)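 Female Wistar rats (200-250 g) with jugular and carotid cannulas, pentobarbital-anesthetized (50 mg/kg ip); vehicle or compound given iv via jugular cannula, GH secretagogue (10 μg/kg iv) 50 min later.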

In series [25] the test system is Rattus norvegicus. In words: Inhibition of secretagogue-induced growth hormone release in Wistar rat assessed as reduction in plasma growth hormone area under the curve at 0.2 mg/kg, iv treated 50 mins before secretagogue challenge measured after every 5 to 15 mins. On the set-up: scale not given: the % may be the effect or the level left. It counts as functional. The procedure, abridged:
as §4

For series [26], the system named is Rattus norvegicus. In words: Inhibition of secretagogue-induced growth hormone release in Wistar rat assessed as reduction in plasma growth hormone area under the curve at 2 mg/kg, iv treated 50 mins before secretagogue challenge measured after every 5 to 15 mins. It is filed as functional. Set-up: scale not given: the % may be the effect or the level left. The gist of the method: as §4

Series [27] in a line: Aqueous solubility of the compound. It is filed as physicochemical. The settings on record: buffer.

Molecules are shown by their SMILES.

T1 sequence (P30874 whole entry): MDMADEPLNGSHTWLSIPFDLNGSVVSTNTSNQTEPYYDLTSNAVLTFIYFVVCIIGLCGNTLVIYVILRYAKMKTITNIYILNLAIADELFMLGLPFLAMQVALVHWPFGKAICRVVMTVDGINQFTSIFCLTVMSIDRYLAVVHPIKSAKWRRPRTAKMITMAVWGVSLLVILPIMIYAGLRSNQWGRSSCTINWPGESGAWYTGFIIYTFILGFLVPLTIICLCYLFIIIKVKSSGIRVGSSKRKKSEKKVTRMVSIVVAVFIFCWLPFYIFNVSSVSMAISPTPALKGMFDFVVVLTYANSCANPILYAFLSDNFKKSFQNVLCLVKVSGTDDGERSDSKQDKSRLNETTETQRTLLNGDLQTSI

`Cc1cc(C)cc(-c2cnc3cc(Cl)c(-c4ccncc4)cc3c2OCC[C@H]2CCCCN2)c1`: in series [1], the 50% inhibitory concentration (IC50) came out at 20 nM. This compound also gave a Ki in series [2] of 0.11 nM.
For `Cc1cc(C)cc(-c2cnc3cc(Cl)c(-c4cccc(O)c4)cc3c2OCC[C@H]2CCCCN2)c1` the same measures were 1.1 nM and 0.037 nM.
Turning to `COc1ccc(-c2cc3c(OCC[C@H]4CCCCN4)c(-c4cc(C)cc(C)c4)cnc3cc2Cl)cn1`, the half-maximal inhibitory concentration (IC50) in series [1] turned out to be 50 nM. Also, the Ki in series [2] amounted to 0.65 nM.
With `Cc1cc(C)cc(-c2c(OCC[C@H]3CCCCN3)c3cc(-c4ccc(F)cc4)c(Cl)cc3[nH]c2=O)c1`, the affinity in [2] corresponds to a Ki of 1.5 nM.
In the case of `Cc1cc(C)cc(-c2cnc3cc(Cl)c(-c4ccc(CO)cc4)cc3c2OCC[C@H]2CCCCN2)c1`, the IC50 in series [1] was 13 nM. This compound also came in with a Ki in [2] of 0.1 nM.
`Cc1cc(C)cc(-c2cnc3cc(Cl)c(C(=O)Nc4ccncn4)cc3c2OCC[C@H]2CCCCN2)c1` displayed an IC50 in series [3] of 2440 nM. This compound also had a Ki in series [2] of 20 nM.
In turn, `Cc1cc(C)cc(-c2cnc3cc(Cl)c(-c4cnn(C)c4)cc3c2OCC[C@H]2CCCCN2)c1` had a clearance in series [4] of 14 mL/min/kg. In addition, the half-life in series [5] was 222 min. In [6], the Vd turned out to be 3.1 L/kg. The compound also displayed a bioavailability in series [7] of 27%. The fold change (FC) in the series listed under Homo sapiens [8], in the series filed under Homo sapiens [9] and in the series listed under Homo sapiens [10] was greater than 1000 each time.
On to `Cc1cc(C)cc(-c2cnc3cc(Cl)c(-c4ccc(O)cc4)cc3c2OCC[C@H]2CCCCN2)c1`, for which the IC50 in [1] turned out to be 0.38 nM. Further, in [2], the Ki stood at 0.08 nM.
On to `Cc1cc(C)cc(-c2cnc3cc(Cl)c(-c4cccc(C(N)=O)c4)cc3c2OCCCN)c1`, for which, in series [1], the IC50 was 0.38 nM. In [2], this compound came in with an inhibition constant Ki of 0.08 nM.
Turning to `Cc1cc(C)cc(-c2cnc3cc(Cl)c(-c4ccc(=O)[nH]c4)cc3c2OCC[C@H]2CCCCN2)c1`, in series [11], the clearance was 5 mL/min/kg. Moreover, the half-life in [12] was 33 min. Further, the Vd in series [13] was 0.094 L/kg. For the same compound, the fold change (FC) in the series filed under Homo sapiens [8], in the series filed under Homo sapiens [9] and in the series listed under Homo sapiens [10] was greater than 1000 in each case. Also, in series [1], the concentration for half-maximal inhibition (IC50) came out at 0.29 nM. Moreover, in [2], affinity was put at a Ki of 0.27 nM.
Consider `Cc1cc(C)cc(-c2cnc3cc(Cl)c(-c4ccc(N)nc4)cc3c2OCC[C@H]2CCCCN2)c1`, for which the concentration for half-maximal inhibition (IC50) in series [1] came to 34 nM. The compound also displayed a Ki in [2] of 0.6 nM.
In the same order, the values of `Cc1cc(C)cc(-c2cnc3cc(Cl)c(-c4ccc(F)nc4)cc3c2OCC[C@H]2CCCCN2)c1` are 4.7 nM and 0.12 nM.
Compound `Cc1cc(C)cc(-c2c(OCCC3CCCCN3)c3cc(-c4ccncn4)c(Cl)cc3[nH]c2=O)c1` (configuration not stated) returned a concentration for half-maximal inhibition (IC50) in series [3] of 3.2 nM. The affinity in [2] corresponds to a Ki of 1400 nM.
With `Cc1cc(C)cc(-c2cnc3cc(Cl)c(-c4cccc(O)c4)cc3c2OCCCN)c1`, the clearance came to 52 mL/min/kg in series [14] and 7.1 mL/min/kg in [18]. Besides, the values for the half-life in series [15] and in [19] were 174 min and 660 min, respectively. Also, the Vd worked out at 9.4 L/kg in series [16] and 5.7 L/kg in series [20]. This compound also came in with a bioavailability in series [17] of 17%. Moreover, the Activity in the series with Rattus norvegicus [21] is 35%; with Rattus norvegicus [22], 53%; in the series on Rattus norvegicus [23], “Dose-dependent effect”; with Rattus norvegicus [25] it was 38%; with Rattus norvegicus [26] it was 91%. In addition, in the series on Rattus norvegicus [24], the inhibition entry is “Dose-dependent effect”. Moreover, the half-maximal inhibitory concentration (IC50) in [1] came out at 4.8 nM. This compound also displayed a Ki in [2] of 0.025 nM. Further, the solubility entry in series [27] is reported as “Insoluble”.
For the compound `Cc1cc(C)cc(-c2cnc3cc(Cl)c(-c4cccc(C(N)=O)c4)cc3c2OCC[C@H]2CCCCN2)c1`, the IC50 in [1] was 0.39 nM. The same compound gave a Ki in [2] of 0.038 nM.
In the case of `OCc1cccc(-c2ccc3ncc(-c4cccc(CO)c4)c(OCC[C@H]4CCCCN4)c3c2)c1`, the IC50 in [1] worked out at 11 nM. Also, the inhibitory constant (Ki) in series [2] is 0.13 nM.
On to `Cc1cc(C)cc(-c2cnc3cc(Cl)c(-c4cccnc4)cc3c2OCC[C@H]2CCCCN2)c1`, for which the IC50 in series [1] came to 8.3 nM. In addition, in [2], the inhibition constant Ki was found to be 0.13 nM.
`Cc1cc(C)cc(-c2cnc3cc(Cl)c(-c4ccc(Cl)nc4)cc3c2OCC[C@H]2CCCCN2)c1`: the half-maximal inhibitory concentration (IC50) in series [1] turned out to be 11 nM. Besides, the Ki in series [2] was found to be 0.13 nM.
For the compound `Cn1cc(-c2cc3c(OCC[C@H]4CCCCN4)c(-c4cccc(CO)c4)cnc3cc2Cl)cn1`, the IC50 in series [1] worked out at 8.3 nM. In series [2], this compound registered an inhibitory constant (Ki) of 0.13 nM.

Source of the values: ChEMBL document CHEMBL1764995, “Design, synthesis, and evaluation of novel 3,6-diaryl-4-aminoalkoxyquinolines as selective agonists of somatostatin receptor subtype 2” (J Med Chem, 2011).
